A selection: hits, their analogues and other compounds. The true share with any hit is near 2.2%.
Yeast superoxide: reduction of superoxide in aged yeast, primary screen, HTS; AID 2690, 2010; S. cerevisiae aged cells, superoxide DHE fluorescence; hits give low values; superoxide response (% of plate mean), % at 10 µM; 330,000 compounds, 0.18% hits;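 active means superoxide response under a set limit, about three screen SD below normal, cut at about 65% in these data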;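 further: yeast aged for seven days with compound at 30 °C before DHE staining; 100% = average MFI of all compound-treated wells on the plate with controls excluded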
Cneo AK release: Cryptococcus neoformans cell lysis inducers, primary screen, AK release luminescence, single concentration | C. neoformans lysis, adenylate kinase release luminescence, 4 h; normalised: neutral wells 0, clomiphene wells 100 | lysis activity, % at 15 µM | 360,000 compounds, 0.2% hits;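 active means mean lysis activity across replicates of at least 80%, whatever share of replicates individually reach that level; inactive means mean lysis activity below 80%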
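Material: C. neoformans cells | Amount: Yeast cell density of 5 × 10^6 cells/mL | Medium: Fresh YPD growth medium | Dosing: Single dose | Times: Static 4 h at 37 °C with compound, 1 h detection | Detection: AK luminescence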
rRNA inh HTS: reduced GFP signal of wild-type E. coli, primary screen, bacterial rRNA inhibitor project, GFP/RFP fluorescence, OD600, single point; E. coli WT GFP vs humanized-ribosome RFP mutants, 24 h; hits give low values; DMSO median 0, no signal -100; GFP signal change (wild-type ribosome), % (test concentration not listed); 350,000 compounds, 1.6% hits; AID 720706, 2013;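 active means significant combined selectivity score with lowered wild-type GFP, culture density cut under 30%, mutant RFP and density less affected; inactive means any of these conditions unmet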
SUMO Mot1 rescue: yeast Mot1-301 growth rescue at high temperature, primary screen, SUMOylation pathway inhibitor project, S. cerevisiae, ATP luminescence, 38.5C | 320,000 compounds, 1% hits | S. cerevisiae Mot1-301 growth rescue; percent above DMSO median, 100 means doubled | growth rescue, % at 18.8 µM;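 active means every valid replicate shows activation above 250% relative to neutral control wells; inactive means the rest, any valid replicate at or below 250%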;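 further: OY570 slx delta 5 strain wells were the positive control but not used for scaling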
PglD DTNB: C. jejuni PglD acetyltransferase inhibitors, primary screen, biochemical, DTNB colorimetric, single point | purified PglD enzyme, DTNB colorimetric CoA detection | inhibition, % at 12.5 µM | 360,000 compounds, 0.098% hits | AID 602405, 2012; in the data active means inhibition above about 16%, passing the limit was not always enough
Mot1 SUMO dose: growth restoration of Mot1-301 yeast on galactose, dose response, SUMO pathway inhibitor project, whole organism, S. cerevisiae, ATP luminescence, cherry-picked samples | shares compounds with SUMO Mot1 rescue | S. cerevisiae Mot1-301 galactose growth, 24 h; -100 = growth of slx-deleted rescue strain | growth activity, percent, % at 42 µM | 2,300 tested, under 10 active | AID 493004, 2010;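 active means Signal drops as the depositor expects, and the fitted half-maximal dose is no more than ten times the top valid tested dose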;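 further: more negative values mean stronger growth rescue toward the control strain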
The depositor's hits bear a star; . = no result shown; + = active, no number.

SMILES	Yeast superoxide	Cneo AK release	rRNA inh HTS	SUMO Mot1 rescue	PglD DTNB	Mot1 SUMO dose
CCC(c1nc2ccccc2c(=O)n1-c1nc2ccccc2s1)N1C(=O)c2ccccc2C1=O (stereo not given)	101	.	.	359*	.	0
Cc1[nH]c2ccccc2c1CCNC(=O)c1ccc2nccnc2c1	97	-2	1	-3	0	.
c1ccc2c(C3=NNC(=NC4CC4)SC3)c[nH]c2c1	90	-8	.	-2	14	.
COc1cccc(C(=O)Nc2ccc3c(c2)C(=O)N(C)C[C@@H](OC)[C@@H](C)CN(C(=O)C2CCCC2)[C@H](C)CO3)c1	.	-2	-3	.	4	.
Cc1ccc2nc3c(cc(C(=O)NCCN4CCOCC4)c(=N)n3CCCN3CCOCC3)c(=O)n2c1	96	0	.	674*	-5	0
Cc1ccc(C(=O)Cn2nnc3ccccc32)cc1	94	-3	.	1	-7	.
CC(=Nc1ccccc1)C1=C(O)CC(C)(C)CC1=O	102	-1	15	432*	-2	1
COCC(=O)Nc1ccc2c(c1)OC[C@@H](C)N(C(=O)Cc1cccnc1)C[C@@H](C)[C@H](OC)CN(C)C2=O	.	2	.	.	-1	.
COC(=O)c1sc2ccccc2c1NC(=O)c1ccc(S(=O)(=O)N2CCCC(C)C2)cc1 (stereo not given)	96	4	.	511*	5	0
CC(C)NC(=O)N(C)C[C@H]1OCCCC[C@@H](C)Oc2ccc(NC(=O)c3ccccc3)cc2C(=O)N([C@H](C)CO)C[C@H]1C	.	-1	-3	.	-1	.
O=C(O)CSc1ncnc2sc(-c3ccccc3)cc12	124	.	-37	525*	.	0
C[C@H]1CN([C@@H](C)CO)C(=O)CCCn2cc(nn2)CO[C@H]1CN(C)Cc1ccc(C(=O)Nc2ccccc2N)cc1	.	-1	3	.	5	.
COc1ccc(OC(=O)c2ccc(Cl)cc2)c(C(C)=O)c1	108	.	4	408*	.	0
CCCc1ccccc1OCCNC(C)=O	105	7	.	+	2	0
CCOC(=O)c1cc([N+](=O)[O-])c([N+](=O)[O-])cc1NC(C)=O	94	-5	-7	487*	-2	0
Cc1ccc(S(=O)(=O)N2CCN(Cc3ccco3)CC2)cc1C	88	1	-6	-2	4	.
S=C(NCCCN1CCOCC1)N1CCN(c2nc(-c3ccc(Cl)cc3)cs2)CC1	86	-6	-60	-2	4	.
CN(C)C(=O)[C@H]1[C@H](CO)[C@H]2Cn3c(cccc3=O)[C@H]2N1C(=O)C1CCCC1	.	.	5	.	.	.
O=C(Nc1nnc(COc2ccc(F)cc2)s1)c1cccs1	104	7	.	940*	2	-1
COc1ccccc1CNC(=O)COC(=O)Cc1c[nH]c2ccccc12	107	1	-4	3	1	.
CO[C@@H]1CN(C)C(=O)c2ccc(NS(=O)(=O)C3CCCCC3)cc2OC[C@H](C)NC[C@H]1C	.	-1	2	.	2	.
CCOc1ccc(C(=O)NCCc2cnc[nH]2)cc1OCC	107	0	6	3	-2	.
CCN(Cc1ccccc1)Cc1ccc(OCc2ccccc2)c(OC)c1	103	4	-15	365*	-3	0
CCN1CCCC1CN(Cc1cc2ccc(C)cc2[nH]c1=O)C(=S)Nc1ccccc1C(=O)OC (stereo not given)	96	.	-5	+	.	0
COc1ccc(S(=O)(=O)Cc2ccc(C(=O)NCc3cccs3)o2)cc1	94	0	10	462*	0	0
SMILES	Yeast superoxide	Cneo AK release	rRNA inh HTS	SUMO Mot1 rescue	PglD DTNB	Mot1 SUMO dose
O=C(C[n+]1ccc(C(=O)N/N=C/c2ccc(Cl)cc2Cl)cc1)c1ccccc1	85	1	.	712*	-3	0
C[C@@H]1CN([C@@H](C)CO)S(=O)(=O)c2ccc(C3=CCCC3)cc2O[C@@H]1CN(C)S(=O)(=O)c1cn(C)cn1	.	-3	2	.	4	.
CCOC(=O)c1c(CN2CCCCC2)n(C)c2cc(Br)c(O)c(CN(C)C)c12	91	-3	.	472*	1	0
C[C@@H]1CN([C@H](C)CO)C(=O)c2cccc(NS(C)(=O)=O)c2O[C@H]1CN(C)CC1CCCCC1	.	5	5	.	2	.
COCCn1c(SCc2ccc(Cl)cc2)nc2c1c(=O)[nH]c(=O)n2C	95	4	12	+	3	0
CCN(CC)c1ccc(Nc2cc3n(c(=O)n2)CCc2cc(OC)c(OC)cc2-3)cc1	94	.	-7	+	.	0
Cc1ccccc1-c1nnc(SCc2ccc(F)cc2)o1	101	.	-20	+	0	-1
CCSc1nc2c([nH]c3ccccc32)c(=O)n1C	100	-1	9	-21	2	.
Cc1nn(C(C)(C)C)c(OC(=O)c2ccc3c(c2)OCO3)c1S(=O)(=O)c1ccccc1	96	-8	.	+	-3	-1
COc1ccc2c3c([nH]c2c1)[C@H](CO)N(C(=O)c1ccccn1)CC31CCN(C(=O)C2CC2)CC1	.	.	2	.	.	.
COCC(=O)Nc1ccc2c(c1)C(=O)N(C)[C@H]1CC[C@H](CC(=O)Nc3cn(C)nc3C)O[C@@H]1CO2	.	.	1	.	.	.
C=CCN1c2ccccc2[C@]23C[C@@H](C(=O)OC)N=C2NC(C(=O)OC)=C(C(=O)OC)[C@H]13	95	-1	10	834*	1	-1
COC(=O)c1cccc(NC(=O)c2ccc[n+]([O-])c2)c1	97	-2	7	561*	-5	0
Cc1ccc2nc3c(cc(C(=O)NCCc4ccccc4)c(=N)n3CCN3CCOCC3)c(=O)n2c1	100	-2	.	-3	-1	.
CCCCn1c(/N=C/c2ccc3c(c2)OCO3)nc2ccccc21	114	0	-5	577*	1	-1
COc1ccccc1NC(=O)N1CC(=O)N2[C@@H](CO)[C@@H](c3ccc(C#Cc4ccc(F)cc4)cc3)[C@@H]2C1	.	.	0	.	.	.
C/C=C(/C)C(=O)OC1c2c(ccc3ccc(=O)oc23)OC(C)(C)C1OC(=O)/C(C)=C\C (stereo not given)	123	2	.	730*	5	1
CCOc1ccc(NC(=O)Nc2ccc3nsnc3c2)cc1	85	-2	8	+	-4	1
